This passage reports inhibition of growth, GI50 and MIC results from ChEMBL document CHEMBL2016524, “Synthesis and in vitro anticancer and antitubercular activity of diarylpyrazole ligated dihydropyrimidines possessing lipophilic carbamoyl group” (2012).

≈ marks a conversion by molar mass, not a printed value.

Common to all, as to assay type: functional
Experiment [1] has as its system MCF7. Description: Growth inhibition of human MCF7 cells at 10 uM after 24 hrs by SRB assay. As to conditions: MCF7, 24 h, read-out: GI. Summed up: (§1)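 Human breast cancer MCF-7 cells were exposed to each compound at four doses (1 × 10^-7, 10^-6, 10^-5 and 10^-4 M) and growth was read by sulforhodamine B assay. Values are % control growth, with negative numbers meaning cell kill. GI50 is the concentration giving 50% inhibition of cell growth. Positive controls were included, and each experiment was done three times.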

Experiment [2] concerns MCF7. As to the kind of experiment: Growth inhibition of human MCF7 cells at 100 uM after 24 hrs by SRB assay. Particulars: MCF7, 24 h, read-out: GI. Summed up: as §1
The test system of experiment [3] is MCF7. As to the kind of experiment: Growth inhibition of human MCF7 cells after 24 hrs by SRB assay. As to conditions: MCF7, 24 h. Summed up:
as §1

Experiment [4] concerns Mycobacterium tuberculosis. As to the kind of experiment: Antitubercular activity against Mycobacterium tuberculosis H37Rv after 5 days by microplate Alamar blue assay. As to conditions: 120 h. Summed up:
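MIC read by resazurin (Alamar Blue) microplate assay after 5 days of incubation at 37 °C. Run in duplicate each time, repeated twice, and MIC confirmed in a BacT/ALERT MP mycobacterial detection system.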
On the technique in general: The colour change of resazurin is a common sign of viable cells or microbes.

Experiment [5] deals with MCF7. As to the kind of experiment: Growth inhibition of human MCF7 cells at 0.1 uM after 24 hrs by SRB assay. Particulars: MCF7, 24 h, read-out: GI. The essentials:
as §1
(In SRB staining, fixed cells bind dye roughly in proportion to their protein.)

Experiment [6] has as its system MCF7. Description: Growth inhibition of human MCF7 cells at 1 uM after 24 hrs by SRB assay. Particulars: MCF7, 24 h, read-out: GI. Summed up:
as §1

For the compound `CCOC(=O)C1=C(C)NC(=O)NC1c1cn(-c2ccccc2)nc1-c1ccc(Cl)cc1` (stereo unspecified), the inhibition of growth at 10 µM in experiment [1] is 17.1%. In addition, the inhibition of growth at 100 µM in experiment [2] was found to be 70.3%. Moreover, the GI50 in experiment [3] turned out to be 68.8 µM. Besides, the MIC in experiment [4] turned out to be 0.25 µg/mL (≈ 0.572 µM).

In the case of `COc1ccc(NC(=O)C2=C(C)NC(=O)NC2c2cn(-c3ccccc3)nc2-c2ccc(Cl)cc2)cc1` (stereo unspecified), the inhibition of growth at 10 µM in experiment [1] is under 10%. For the same compound, the inhibition of growth at 100 µM in experiment [2] was 72.1%. Besides, growth in experiment [3] was halved (GI50) at 69.7 µM. In experiment [4], this compound yielded an MIC of 1 µg/mL (≈ 1.95 µM).

Turning to `CC1=C(C(=O)Nc2ccc(C)cc2)C(c2cn(-c3ccccc3)nc2-c2ccc(Cl)cc2)NC(=O)N1` (stereo unspecified), in experiment [1], the inhibition of growth at 10 µM was 13.6%. Moreover, the inhibition of growth at 100 µM in experiment [2] is 70.4%. Further, in experiment [3], halving of growth (GI50) required 69.7 µM. Further, the MIC in experiment [4] came to 32 µg/mL (≈ 64.3 µM).

Consider `CC1=C(C(=O)Nc2ccc(C)cc2)C(c2cn(-c3ccccc3)nc2-c2ccccc2)NC(=S)N1` (stereo unspecified), for which the inhibition of growth at 10 µM in experiment [1] turned out to be 19.7%. In addition, the inhibition of growth at 100 µM in experiment [2] amounted to 84.3%. Also, in experiment [3], it took 56.1 µM to inhibit growth by half (GI50). The MIC in experiment [4] was 16 µg/mL (≈ 33.4 µM).

As for `CC1=C(C(=O)Nc2ccccc2)C(c2cn(-c3ccccc3)nc2-c2ccc(Cl)cc2)NC(=S)N1` (stereo unspecified), the inhibition of growth at 10 µM in experiment [1] is 24.2%. The inhibition of growth at 100 µM in experiment [2] is 74.7%. This compound also showed a GI50 in experiment [3] of 61.5 µM. Moreover, in experiment [4], the MIC came out at 32 µg/mL (≈ 64 µM).

With `CC1=C(C(=O)Nc2ccccc2Cl)C(c2cn(-c3ccccc3)nc2-c2ccccc2)NC(=S)N1` (stereo unspecified), the inhibition of growth at 10 µM in experiment [1] is 16.5%. Besides, in experiment [2], the inhibition of growth at 100 µM stood at 68.5%. For the same compound, the GI50 in experiment [3] stood at 68.8 µM. This compound also yielded an MIC in experiment [4] of 16 µg/mL (≈ 32 µM).

As to `CC1=C(C(=O)Nc2ccc(Cl)cc2)C(c2cn(-c3ccccc3)nc2-c2ccccc2)NC(=S)N1` (stereo unspecified), in experiment [1], the inhibition of growth at 10 µM came to 48.6%. Besides, the inhibition of growth at 100 µM in experiment [2] was -12.8%. This compound displayed a GI50 in experiment [3] of 34.7 µM. For the same compound, in experiment [4], the MIC was 8 µg/mL (≈ 16 µM).

As for `CC1=C(C(=O)Nc2ccccc2)C(c2cn(-c3ccccc3)nc2-c2ccc(Cl)cc2)NC(=O)N1` (stereo unspecified), the inhibition of growth at 10 µM in experiment [1] came out at 19.6%. The inhibition of growth at 100 µM in experiment [2] worked out at 71.7%. The compound also showed a GI50 in experiment [3] of 65.5 µM. In experiment [4], this compound displayed an MIC of 2 µg/mL (≈ 4.13 µM).

As for `CC1=C(C(=O)Nc2ccc(C)cc2)C(c2cn(-c3ccccc3)nc2-c2ccccc2)NC(=O)N1` (stereo unspecified), in experiment [1], the inhibition of growth at 10 µM was 11.9%. The inhibition of growth at 100 µM in experiment [2] is 68.6%. Further, the GI50 in experiment [3] turned out to be 71.7 µM. In experiment [4], this compound showed an MIC of 32 µg/mL (≈ 69 µM).

For the compound `CC1=C(C(=O)Nc2ccccc2Cl)C(c2cn(-c3ccccc3)nc2-c2ccccc2)NC(=O)N1` (stereo unspecified), the inhibition of growth at 10 µM in experiment [1] came to 13.9%. Moreover, the inhibition of growth at 100 µM in experiment [2] came to 72.2%. The GI50 in experiment [3] turned out to be 66.6 µM. In experiment [4], 32 µg/mL (≈ 66.1 µM) was the least that counted as inhibitory (MIC).

On to `CC1=C(C(=O)Nc2ccccc2)C(c2cn(-c3ccccc3)nc2-c2ccccc2)NC(=S)N1` (stereo unspecified), for which the inhibition of growth at 10 µM in experiment [1] was under 10%. Further, in experiment [2], the inhibition of growth at 100 µM was 57.4%. In experiment [3], this compound returned a GI50 of 88.2 µM. In addition, in experiment [4], 32 µg/mL (≈ 68.7 µM) was the least that counted as inhibitory (MIC).

For the compound `CCOC(=O)C1=C(C)NC(=S)NC1c1cn(-c2ccccc2)nc1-c1ccc(Cl)cc1` (stereo unspecified), the inhibition of growth at 10 µM in experiment [1] is 70.6%. Besides, the inhibition of growth at 100 µM in experiment [2] was found to be 99.2%. In experiment [3], this compound gave a GI50 of 33.2 µM. In experiment [4], this compound showed an MIC of 0.125 µg/mL (≈ 0.276 µM). Moreover, in experiment [5], the inhibition of growth at 0.1 µM came out at 4.1%. In addition, the inhibition of growth at 1 µM in experiment [6] is 12%.

On to `COc1ccc(NC(=O)C2=C(C)NC(=S)NC2c2cn(-c3ccccc3)nc2-c2ccccc2)cc1` (stereo unspecified), for which, in experiment [1], the inhibition of growth at 10 µM is under 10%. Also, the inhibition of growth at 100 µM in experiment [2] amounted to 63.9%. Moreover, halving of growth in experiment [3] (GI50) required 77.3 µM. In experiment [4], this compound gave an MIC of 8 µg/mL (≈ 16.1 µM).

Regarding `CCOC(=O)C1=C(C)NC(=O)NC1c1cn(-c2ccccc2)nc1-c1ccccc1` (stereo unspecified), the inhibition of growth at 10 µM in experiment [1] is under 10%. In addition, the inhibition of growth at 100 µM in experiment [2] turned out to be 86%. In experiment [3], this compound displayed a GI50 of 60.8 µM. Moreover, the MIC in experiment [4] was found to be 16 µg/mL (≈ 39.8 µM).

Turning to `CCOC(=O)C1=C(C)NC(=S)NC1c1cn(-c2ccccc2)nc1-c1ccccc1` (stereo unspecified), the inhibition of growth at 10 µM in experiment [1] amounted to 30.4%. Also, the inhibition of growth at 100 µM in experiment [2] is -12%. Also, halving of growth in experiment [3] (GI50) required 42 µM. The same compound showed an MIC in experiment [4] of 32 µg/mL (≈ 76.5 µM).

For `CC1=C(C(=O)Nc2ccc(Cl)cc2)C(c2cn(-c3ccccc3)nc2-c2ccc(Cl)cc2)NC(=O)N1` (stereo unspecified), the inhibition of growth at 10 µM in experiment [1] was under 10%. Also, in experiment [2], the inhibition of growth at 100 µM came to 88.7%. Halving of growth in experiment [3] (GI50) required 56.9 µM. This compound also returned an MIC in experiment [4] of 32 µg/mL (≈ 61.7 µM).

`COc1ccc(NC(=O)C2=C(C)NC(=S)NC2c2cn(-c3ccccc3)nc2-c2ccc(Cl)cc2)cc1` (stereo unspecified): in experiment [1], the inhibition of growth at 10 µM is under 10%. The inhibition of growth at 100 µM in experiment [2] came to 72%. In addition, in experiment [3], the GI50 came out at 70 µM. The compound also had an MIC in experiment [4] of 16 µg/mL (≈ 30.2 µM).

For the compound `CC1=C(C(=O)Nc2ccccc2)C(c2cn(-c3ccccc3)nc2-c2ccccc2)NC(=O)N1` (stereo unspecified), in experiment [1], the inhibition of growth at 10 µM was under 10%. Moreover, in experiment [2], the inhibition of growth at 100 µM came to 63.2%. For the same compound, the GI50 in experiment [3] turned out to be 80.6 µM. Besides, 32 µg/mL (≈ 71.2 µM) was the least that counted as inhibitory in experiment [4] (MIC).

Take `CC1=C(C(=O)Nc2ccc([N+](=O)[O-])cc2)C(c2cn(-c3ccccc3)nc2-c2ccccc2)NC(=S)N1` (stereo unspecified): in experiment [1], the inhibition of growth at 10 µM was determined as 48.4%. For the same compound, the inhibition of growth at 100 µM in experiment [2] is 99.3%. In addition, the GI50 in experiment [3] is 41.4 µM. For the same compound, the MIC in experiment [4] amounted to 32 µg/mL (≈ 62.7 µM).

In the case of `CC1=C(C(=O)Nc2ccc([N+](=O)[O-])cc2)C(c2cn(-c3ccccc3)nc2-c2ccccc2)NC(=O)N1` (stereo unspecified), the inhibition of growth at 10 µM in experiment [1] worked out at 27.3%. In addition, the inhibition of growth at 100 µM in experiment [2] is -17.7%. Besides, in experiment [3], it took 35.5 µM to inhibit growth by half (GI50). 16 µg/mL (≈ 32.4 µM) was the least that counted as inhibitory in experiment [4] (MIC).

`CC1=C(C(=O)Nc2ccc(C)cc2)C(c2cn(-c3ccccc3)nc2-c2ccc(Cl)cc2)NC(=S)N1` (stereo unspecified): the inhibition of growth at 10 µM in experiment [1] came out at 63.7%. In addition, the inhibition of growth at 100 µM in experiment [2] turned out to be 84.9%. The same compound registered a 50% growth inhibitory concentration (GI50) in experiment [3] of 43.5 µM. For the same compound, it took 2 µg/mL (≈ 3.89 µM) to inhibit growth in experiment [4] (MIC).

One may read the GI50 as the concentration that inhibits growth by half. Read a high GI50 as less potent growth inhibition. For orientation: MIC means the least concentration at which growth counts as inhibited. A low value points to greater potency.
